# How the values were obtained:
# [1] = test system: Mycobacterium tuberculosis; assay: Antimicrobial activity against multi drug-resistant Mycobacterium tuberculosis 12611 after 7 days by MABA; assay type: functional; conditions: Mycobacterium tuberculosis, 12611, 168 h
# In short: (§1)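 Strain H37Rv or clinical isolates grown to late log phase in 7H9-ADC-TG, washed, resuspended in PBS, filtered (8 µm) and frozen. On day 7 Tween 80 and alamar blue added, read 16–24 h later (ex 530/em 590). MIC = lowest concentration giving ≥90% fluorescence reduction versus bacterium-only controls.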
# [2] = test system: Mycobacterium tuberculosis; assay: Antimicrobial activity against multi drug-resistant Mycobacterium tuberculosis 14231 after 7 days by MABA; assay type: functional; conditions: Mycobacterium tuberculosis, 14231, 168 h; in short: as §1
SMILES,MIC90 [1],MIC90 [2]
O=c1cc(N2CCN(Cc3ccccc3)CC2)sc2c([N+](=O)[O-])cc(C(F)(F)F)cc12,0.011 µg/mL,0.023 µg/mL
NNC(=O)c1ccncc1 [ISONIAZID],19.5 µg/mL,> 40 µg/mL
O=c1cc(N2CCN(CC3CCCCC3)CC2)sc2c([N+](=O)[O-])cc(C(F)(F)F)cc12,< 0.002 µg/mL,< 0.002 µg/mL
CO[C@H]1/C=C/O[C@@]2(C)Oc3c(C)c(O)c4c(O)c(c(/C=N/N5CCN(C)CC5)c(O)c4c3C2=O)NC(=O)/C(C)=C\C=C\[C@H](C)[C@H](O)[C@@H](C)[C@@H](O)[C@@H](C)[C@H](OC(C)=O)[C@@H]1C [RIFAMPIN],> 40 µg/mL,> 40 µg/mL
O=c1nc(N2CCN(CC3CCCCC3)CC2)sc2c([N+](=O)[O-])cc(C(F)(F)F)cc12 [MACOZINONE],< 0.002 µg/mL,< 0.002 µg/mL
